# KCNK9 inh: KCNK9 potassium channel inhibitors, primary screen, HEK293 cells, thallium flux; FluxOR thallium flux fluorescence; hits give low values; B-score at 10 µM; 310,000 compounds, 1.2% hits; AID 488922, 2010;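 active = ratio B-score over 3 SD below the library mean, with starting fluorescence within 5 SD of its mean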;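 note: negative B-score means less thallium flux so channel inhibition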
# KCNK3 inh: human KCNK3 channel inhibitors, primary screen, CHO cells, FluxOR thallium flux, B-score. Potassium channel subfamily K member 3 (Homo sapiens), O14649. FluxOR fluorescence; hits give low values. B-score at 10 µM. 340,000 compounds, 0.84% hits. AID 602410, 2012;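 active = B-score under library mean minus 4 SD, starting fluorescence ratio at most library mean plus 5 SD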;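 note: more negative B-score means stronger inhibition of thallium flux through KCNK3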
# Kir21 inh: inhibitors of mouse Kir2.1 inward-rectifier potassium channel; B-score at 10 µM; 310,000 compounds, 0.85% hits; AID 1672, 2009; HEK293-Kir2.1, FluxOR thallium flux fluorescence; hits give low values;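 active = fluorescence ratio B-score at or below minus 3 SD of library scores, with starting-brightness B-score within 2 SD, cut at about -4.2 in these data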;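 note: channel flux triggered by added potassium and thallium sulfate stimulus; B-score of peak minus minimum fluorescence over baseline after thallium stimulus; more negative B-score means stronger Kir2.1 block with less thallium influx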
# KCNQ1 block: inhibitors of human KCNQ1 channel, primary screen, cell-based, thallium flux, high-throughput. Potassium voltage-gated channel subfamily KQT member 1 (Homo sapiens), P51787. CHO-K1 KCNQ1, FluxOR thallium flux fluorescence; hits give high values. B-score at 10 µM. 310,000 compounds, 1.3% hits. AID 2642, 2010;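 active = compounds whose thallium flux B-score, printed positive for inhibition, exceeds three library SD while starting fluorescence stays within three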;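 note: channel opened by potassium depolarization with thallium stimulus after 20 min compound exposure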
# Target sequence (P51787 whole entry, looked up): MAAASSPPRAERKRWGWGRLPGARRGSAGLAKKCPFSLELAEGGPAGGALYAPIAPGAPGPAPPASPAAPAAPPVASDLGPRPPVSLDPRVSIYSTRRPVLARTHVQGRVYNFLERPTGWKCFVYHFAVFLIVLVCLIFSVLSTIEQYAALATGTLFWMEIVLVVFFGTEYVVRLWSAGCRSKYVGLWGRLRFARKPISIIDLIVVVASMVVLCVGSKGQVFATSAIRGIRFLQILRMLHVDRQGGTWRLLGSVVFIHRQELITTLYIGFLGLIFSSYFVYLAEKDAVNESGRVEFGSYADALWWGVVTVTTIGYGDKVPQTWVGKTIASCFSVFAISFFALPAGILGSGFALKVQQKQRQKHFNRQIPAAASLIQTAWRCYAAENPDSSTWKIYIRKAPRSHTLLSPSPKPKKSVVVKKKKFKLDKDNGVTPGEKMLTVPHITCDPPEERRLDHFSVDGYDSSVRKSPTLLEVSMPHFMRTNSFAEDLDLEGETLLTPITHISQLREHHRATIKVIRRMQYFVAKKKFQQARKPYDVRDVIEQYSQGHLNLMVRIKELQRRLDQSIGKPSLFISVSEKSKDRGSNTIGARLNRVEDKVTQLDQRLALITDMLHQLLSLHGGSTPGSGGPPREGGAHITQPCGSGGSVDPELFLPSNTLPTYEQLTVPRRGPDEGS
# KCNQ1 act: potentiators or activators of KCNQ1 channel, primary screen, cell-based, thallium flux, high-throughput | Potassium voltage-gated channel subfamily KQT member 1 (Homo sapiens), P51787 | 310,000 compounds, 0.35% hits | CHO-K1 KCNQ1, thallium flux FluxOR fluorescence; hits give high values | B-score at 10 µM | AID 2648, 2010;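 active = fluorescence ratio B-score, a plate-corrected score, at least three library SD, with initial intensity B-score within 5 SD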
#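 Medium – assay buffer, equal DMSO in all wells · Material – CHO-K1 cell line with stable KCNQ1 potassium channel expression · Signal – kinetic FluxOR thallium fluorescence, 10-s 1-Hz baseline, 110-s post-stimulus read · Compound – single concentration per compound, DMSO matched to controls · Schedule – 37 °C overnight plating, 90-min dark dye load, 20-min compound pretreatment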
# hERG protect: hERG rescue from dofetilide block, primary screen, cell-based, CHO-hERG, FluxOR thallium flux, dofetilide IC70; Voltage-gated inwardly rectifying potassium channel KCNH2 (Homo sapiens), Q12809; AID 1511, 2009; activation (rescue from dofetilide block), less the hit threshold, % at 10 µM; 310,000 compounds, 0.51% hits; dofetilide IC70 present;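 active = activation above the mean of controls blocked by dofetilide plus 5 SD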;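 note: thallium influx through hERG after potassium depolarization seen as dye fluorescence rise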
# KCNK9 block conf: KCNK9 potassium channel inhibitors, confirmation, HEK293 cells, thallium flux, duplicate; inhibition, % at 10 µM; 4,900 compounds, 43% hits; FluxOR thallium flux fluorescence; AID 492992, 2010; shares compounds with KCNK9 inh;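 active = thallium signal inhibited by more than 5 SD of the compound-free buffer control wells, on both duplicate plates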;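 note: 0% = assay buffer control wells without compound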
# Kir2-1 spec: mouse Kir2.1 channel inhibition, confirmation, selectivity assay for KCNK9 modulator project, cell-based, HEK293, thallium flux; Kir2.1 cells, FluxOR thallium flux fluorescence; 4,900 compounds, 4% hits; inhibition, % at 10 µM; AID 492993, 2010; shares compounds with KCNK9 inh;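 active = thallium signal drop more than 5 SD beyond the mean of the no-compound control wells, seen in both duplicate plates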;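 note: signal is fluorescence rise after thallium addition divided by baseline fluorescence; plate controls were assay buffer only for no effect and full block by chlorpromazine control for full effect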
# HEK293 Tl ctr: thallium flux in non-induced HEK293 cells, confirmation, counter-screen for KCNK9 inhibitor project, cell-based, second counter screen, non-induced KCNK9-HEK293; inhibition, % at 10 µM; FluxOR thallium flux; shares compounds with KCNK9 inh; 4,900 compounds, 40% hits; AID 492997, 2010;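 active = thallium signal drop beyond 5 SD of the untreated control mean, on both duplicate plates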;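 note: plate controls were buffer only IC0 wells for no effect and SID17386958 at its maximal inhibitory level for full effect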
# Numbers without * were called inactive; i = inactive; x = no result given. Shown are actives, neighbours in structure and some others; about 3.8% of the full set was active somewhere.
SMILES,KCNK9 inh,KCNK3 inh,Kir21 inh,KCNQ1 block,KCNQ1 act,hERG protect,KCNK9 block conf,Kir2-1 spec,HEK293 Tl ctr
Cc1ccn2cc(-c3cccc([N+](=O)[O-])c3)nc2c1,i,i,1.76,i,i,-6.5,x,x,x
CCN(CC)CCCNc1nc2cc(OC)c(OC)cc2c2nc(-c3ccccc3)nn12,i,i,-0.85,i,i,-6.8,x,x,x
CCC(C)n1c(SCC(=O)NC(=O)Nc2ccc3c(c2)OCCO3)nc2ccccc2c1=O (stereo not given),-15.2*,-8.74*,0.1,i,i,-2.5,50.0%*,i,30.0%*
O=C(Nc1cccc(OCC(=O)N2CCOCC2)c1)c1cccc([N+](=O)[O-])c1,i,i,-2.59,i,i,-10.9,x,x,x
COc1ccc(CCn2c(C)nc3ccccc3c2=O)cc1OC,i,i,-1.52,i,i,-18.9,x,x,x
Cc1sc2ncnc(N3CCCCC3C)c2c1C (stereo not given),i,i,-1.41,i,i,-13.9,x,x,x
CC(=O)c1ccc(O)c(CSC2=NCCS2)c1,i,i,0.11,i,i,-22.4,x,x,x
COc1ccc(C)cc1NS(=O)(=O)c1ccc2c(c1)oc(=O)n2C,i,i,1.13,i,i,-2.4,x,x,x
O=C(NCc1cccnc1)c1cc(Sc2cccc(Cl)c2)nc2ccccc12,-8.21*,i,-1.97,i,i,-9.2,35.5%*,i,i
Cc1ccc(N=C(NOCc2ccc(Cl)cc2Cl)c2nonc2N)c(C)c1,-16.1*,i,0.26,i,i,-2.7,77.0%*,i,45.5%*
O=C(Nc1ccccc1N1CCOCC1)c1ccccc1NS(=O)(=O)c1ccc(F)cc1,i,i,0.05,i,i,-15.2,x,x,x
Cc1ccc(C)c(NC(=S)N/N=C2/CCCCc3ccccc32)c1,i,i,0.42,i,i,-3.8,i,i,i
Cc1ccc2c(Cl)c(C)c(N3CCCCC3)nc2n1,i,i,-1.2,i,i,-6.0,i,i,i
C=CCNC(=O)CSCc1ccc(Br)cc1,i,i,-0.92,i,i,-15.6,x,x,x
Cn1cc(C(=O)Nc2ccc(C#N)cc2)c2ccccc2c1=O,i,i,0.08,i,i,-0.2,x,x,x
O=C(CSc1nnc(CNC(=O)c2ccco2)o1)Nc1ccc(F)cc1F,i,i,0.12,i,i,-7.6,x,x,x
c1ccc(-c2ccccc2OCCOCCN2CCCCC2)cc1,i,i,-2.05,i,i,-3.9,x,x,x
O=C(CSc1ccccn1)N1CCNC1=O,x,i,x,x,x,x,x,x,x
c1ccc2c(c1)OCC(c1csc3ncnc(N4CCCCC4)c13)O2 (stereo not given),-13.2*,i,-0.16,i,i,-7.7,44.5%*,i,32.5%*
COCCC1CCCCN1Cc1cn(-c2ccccc2)nc1-c1ccc2c(c1)OCO2 (stereo not given),i,i,-0.77,i,i,-11.8,i,i,i
COC(=O)c1sc(NC(=O)CN2CCN(c3cccc(Cl)c3)CC2)c(C(=O)OC)c1C,x,i,x,x,x,x,x,x,x
Cc1noc(C)c1COC(=O)CNC(=O)c1cccc(F)c1,i,i,0.04,i,i,-13.9,x,x,x
O=C(Nc1ccc2nc(-c3cccs3)[nH]c2c1)c1cccs1,-10.3*,i,1.95,i,i,-7.4,56.5%*,i,i
N#CC(NC(=O)OCc1ccccc1)c1ccccc1 (stereo not given),i,i,-0.4,i,i,-12.3,x,x,x
COc1ccc(S(=O)(=O)NCCC(=O)NC2CCCCC2C)cc1[N+](=O)[O-] (stereo not given),x,i,x,x,x,x,x,x,x
SMILES,KCNK9 inh,KCNK3 inh,Kir21 inh,KCNQ1 block,KCNQ1 act,hERG protect,KCNK9 block conf,Kir2-1 spec,HEK293 Tl ctr
COc1ccccc1N1CCN(S(=O)(=O)c2cccc(F)c2)CC1,i,i,-0.31,i,i,-18.5,x,x,x
Cc1ccc([N+](=O)[O-])cc1NC(=O)CN(C(=O)c1ccccc1Cl)C1CCCCC1,-9.56*,i,0.17,i,i,-6.5,50.0%*,i,i
CC(C)(C)OC(=O)COc1cc(O)c2c(=O)cc(-c3ccccc3)oc2c1,-11.5*,i,-0.92,10*,i,-9.5,43.0%*,i,34.0%*
Cc1c(C)n(CC(O)CN2CCOCC2)c2ccccc12 (stereo not given),i,i,1.54,i,i,-4.5,x,x,x
O=S(=O)(NCc1ccc2c(c1)OCO2)c1ccc(F)c(F)c1,i,i,-1.59,i,i,-7.8,x,x,x
Cc1ccc(S(=O)(=O)N2CC3CCCN3c3ccc(C(F)(F)F)cc32)cc1 (stereo not given),-19.2*,i,-2.3,i,i,-11.5,66.0%*,i,40.5%*
CCOc1ccccc1N/C=C/C(=O)C(C)(C)C,i,i,1.18,i,i,-8.5,i,i,i
COc1ccc(-n2c(C)cc(C(=O)CSc3nnc(-c4ccoc4C)n3C)c2C)cc1,i,i,-1.29,i,i,-8.4,x,x,x
Cc1cccc(N2CCN(C(=O)c3c(C)nn(Cc4ccccc4Cl)c3C)CC2)c1C,i,i,-0.37,i,i,-10.6,i,i,i
Cc1ccc(CNC(=O)CCC(=O)N2CC(C)Oc3ccc(Cl)cc32)cc1 (stereo not given),i,i,0.59,i,i,-10.3,x,x,x
Cc1ccc(SCCNC(=O)/C=C/c2cccc([N+](=O)[O-])c2)cc1,i,i,0.22,i,i,-5.2,i,i,i

# Screening data (PubChem)
